The species entered for test [1] is Rattus norvegicus. Description: In vitro inhibition of hypoxic-mediated cell injury in Dawley fetal rat brain.
For test [2], the species on record is Rattus norvegicus. Put plainly: In vitro inhibition of veratridine induced LDH release in rat embryos. In kind it is functional. The method, boiled down: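 Rat embryo cortical neuron cultures, 17–18 days old, given compound together with 100 μM veratridine in HEPES saline (pH 7.4) for 10 min. Medium was then replaced by serum-free medium. LDH in medium taken 1 day later, read kinetically as A340 decline of NADH after pyruvate addition at 37 °C.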
On the technique in general: Release of lactate dehydrogenase indicates damage to the cell membrane.

For test [3], the target named is Sodium channel protein type 2 subunit alpha (Rattus norvegicus, UniProt P04775). Description: Inhibition of veratridine-induced Na+ influx in chinese hamster ovary cells expressing alpha subunit of rat brain type voltage-gated sodium channel type 2. The test is classed as functional. The method, boiled down:
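CNaIIA-1 cells (CHO-K1 transfected with rat brain IIA α subunit cDNA) in choline-based KRH buffer, pH 7.4. Compound at 0.01–100 μM final, added with 30 μM veratridine plus α-scorpion venom, 11 min at 37 °C. Cell-retained radioactivity counted after Triton lysis; IC50 determined.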

For test [4], the target named is Sodium channel alpha subunits; brain (Types I, II, III) (Rattus norvegicus, UniProt P04775+P04774+P08104). Put plainly: Inhibition of [3H]- batrachotoxin binding to sodium channel in rat neocortical membrane. In kind it is cell membranes.

Sodium channel protein type 2 subunit alpha, sequence (P04775 whole entry): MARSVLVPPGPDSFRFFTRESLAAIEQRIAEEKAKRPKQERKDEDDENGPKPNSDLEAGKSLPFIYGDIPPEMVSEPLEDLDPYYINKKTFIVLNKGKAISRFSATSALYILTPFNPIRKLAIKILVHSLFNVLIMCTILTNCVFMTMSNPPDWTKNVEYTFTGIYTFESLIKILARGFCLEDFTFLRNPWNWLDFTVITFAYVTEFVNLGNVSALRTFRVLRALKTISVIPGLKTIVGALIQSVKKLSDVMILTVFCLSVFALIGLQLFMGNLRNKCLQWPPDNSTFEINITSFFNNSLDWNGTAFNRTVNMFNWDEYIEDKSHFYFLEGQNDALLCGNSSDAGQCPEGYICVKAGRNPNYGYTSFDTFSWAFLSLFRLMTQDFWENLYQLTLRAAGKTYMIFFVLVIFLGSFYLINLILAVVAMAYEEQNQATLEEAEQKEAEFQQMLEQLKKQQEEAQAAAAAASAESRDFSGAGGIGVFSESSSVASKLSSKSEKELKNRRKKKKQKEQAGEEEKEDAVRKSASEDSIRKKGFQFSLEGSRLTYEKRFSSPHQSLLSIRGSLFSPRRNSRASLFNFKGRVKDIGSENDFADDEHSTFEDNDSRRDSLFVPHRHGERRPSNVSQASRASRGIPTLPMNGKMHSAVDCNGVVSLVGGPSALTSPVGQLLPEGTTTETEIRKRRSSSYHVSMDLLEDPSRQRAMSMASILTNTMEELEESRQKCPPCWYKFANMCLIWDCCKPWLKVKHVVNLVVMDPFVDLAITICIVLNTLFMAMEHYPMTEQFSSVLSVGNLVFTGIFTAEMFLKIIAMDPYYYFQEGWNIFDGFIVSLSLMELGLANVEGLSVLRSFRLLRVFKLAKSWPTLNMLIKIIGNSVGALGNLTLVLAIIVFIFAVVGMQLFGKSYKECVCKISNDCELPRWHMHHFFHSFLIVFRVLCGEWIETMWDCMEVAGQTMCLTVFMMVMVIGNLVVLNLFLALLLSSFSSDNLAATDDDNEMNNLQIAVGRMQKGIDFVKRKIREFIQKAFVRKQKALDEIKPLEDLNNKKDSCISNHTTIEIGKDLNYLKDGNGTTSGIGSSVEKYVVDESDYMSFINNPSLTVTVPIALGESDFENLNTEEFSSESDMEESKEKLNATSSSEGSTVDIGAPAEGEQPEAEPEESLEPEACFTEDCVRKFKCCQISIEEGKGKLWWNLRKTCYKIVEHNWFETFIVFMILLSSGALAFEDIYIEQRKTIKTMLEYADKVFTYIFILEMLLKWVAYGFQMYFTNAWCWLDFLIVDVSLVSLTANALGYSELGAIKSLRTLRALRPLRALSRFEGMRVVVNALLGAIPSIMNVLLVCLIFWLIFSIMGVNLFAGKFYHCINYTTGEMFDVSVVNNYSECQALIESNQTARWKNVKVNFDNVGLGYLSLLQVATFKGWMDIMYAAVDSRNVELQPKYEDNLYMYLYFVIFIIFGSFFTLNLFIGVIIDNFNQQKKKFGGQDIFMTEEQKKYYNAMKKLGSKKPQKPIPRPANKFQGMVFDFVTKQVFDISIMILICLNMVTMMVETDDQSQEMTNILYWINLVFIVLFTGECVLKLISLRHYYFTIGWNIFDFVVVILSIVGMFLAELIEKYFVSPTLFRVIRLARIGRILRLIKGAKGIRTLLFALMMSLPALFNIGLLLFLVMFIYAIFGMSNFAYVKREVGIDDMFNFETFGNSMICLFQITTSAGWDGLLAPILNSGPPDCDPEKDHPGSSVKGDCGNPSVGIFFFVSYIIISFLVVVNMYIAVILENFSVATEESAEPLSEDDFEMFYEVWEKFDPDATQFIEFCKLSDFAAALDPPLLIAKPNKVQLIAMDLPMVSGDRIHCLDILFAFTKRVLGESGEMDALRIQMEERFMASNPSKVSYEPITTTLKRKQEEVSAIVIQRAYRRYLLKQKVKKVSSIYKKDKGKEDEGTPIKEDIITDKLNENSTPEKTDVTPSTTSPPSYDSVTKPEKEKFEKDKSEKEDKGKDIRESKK

As usually defined, the IC50 is the concentration that inhibits the measured activity by half. Higher therefore signals lower potency. What is called Ki is the dissociation constant of the complex between target and ligand, obtained from inhibition or displacement. Take `CC1CCCC(C)N1CCCNC(=O)C(c1ccccc1)c1ccccc1` (centres undefined): the IC50 in test [1] stood at 89 µM; in test [2], 5 µM; in test [3], 2.7 µM. The same compound displayed a Ki in test [4] of 0.26 µM.
In turn, `CC1CCCC(C)N1CCCN1C(=O)CC(c2ccccc2)(c2ccccc2)C1=O` (centres undefined) came in with an IC50 in test [3] of 3.6 µM. In test [4], this compound yielded a Ki of 1 µM.
`CC1CCCC(C)N1CCCNC(=O)C(c1ccc(Cl)cc1)c1ccc(Cl)cc1` (centres undefined) had an IC50 in test [3] of 4.5 µM. For the same compound, the Ki in test [4] was 0.11 µM.
Turning to `COc1ccc(C(C(=O)NCCCN2C(C)CCCC2C)c2ccc(OC)c3ccccc23)c2ccccc12` (centres undefined), inhibition in test [3] was half-maximal at 13 µM (IC50). For the same compound, the Ki in test [4] was 0.24 µM.
In the case of `CC1CCCC(C)N1CCCNC(=O)C1(c2ccccc2)CCCCC1` (centres undefined), the IC50 in test [1] amounted to 61 µM; in test [2], 12 µM; in test [3], 4.3 µM. The same compound had a Ki in test [4] of 0.38 µM.
As for `CC1CCCC(C)N1CCCNC(=O)C1c2ccccc2-c2ccccc21` (centres undefined), the figures for the IC50 in test [1], in test [2] and in test [3] were 51 µM, above 30 µM and 29 µM, respectively. The Ki in test [4] worked out at 2.3 µM.
Regarding `CC1CCCC(C)N1CCCNC(=O)C(c1ccccc1Cl)c1ccccc1Cl` (centres undefined), the IC50 in test [1] was 4.8 µM; in test [2], 6 µM; in test [3] it was 3.5 µM. For the same compound, the Ki in test [4] is 0.073 µM.
Compound `CC1CCCC(C)N1CCCNC(=O)C(c1ccc(F)cc1)c1ccc(F)cc1` (centres undefined) registered an IC50 in test [3] of 5.8 µM. In test [4], the Ki came out at 0.13 µM.
With `CC1CCCC(C)N1CCCNC(=O)Cc1ccccc1` (centres undefined), the results for the half-maximal inhibitory concentration (IC50) in test [1], in test [2] and in test [3] were above 100 µM, above 30 µM and above 100 µM, respectively. The compound also gave a Ki in test [4] of 21 µM.
As for `COc1ccc(C(C(=O)NCCCN2C(C)CCCC2C)c2ccc(OC)cc2)cc1` (centres undefined), the IC50 in test [3] came to 3.1 µM. The Ki in test [4] worked out at 1 µM.
As to `CC1CCCC(C)N1CCCNC(=O)Cc1cccc2ccccc12` (centres undefined), the IC50 in test [3] is above 100 µM. Moreover, in test [4], the Ki is 6.9 µM.
Regarding `CC1CCCC(C)N1CCCNC(=O)C1c2ccccc2Oc2ccccc21` (centres undefined), in test [3], the IC50 was 13 µM. Further, in test [4], the Ki worked out at 0.41 µM.
On to `CC1CCCC(C)N1CCCNC(=O)N(c1ccccc1)c1ccccc1` (centres undefined), for which the IC50 was above 100 µM in test [1] and above 30 µM in test [2].
Compound `Fc1ccc(C(c2ccc(F)cc2)N2CCN(C/C=C/c3ccccc3)CC2)cc1` [FLUNARIZINE] had an IC50 in test [2] of 2 µM.
Regarding `Cc1cccc(C)c1NC(=O)CN1CCN(CCCC(c2ccc(F)cc2)c2ccc(F)cc2)CC1` [LIDOFLAZINE], in test [3], the midpoint of inhibition, the IC50, lay at 2.4 µM. In addition, the inhibition constant Ki in test [4] worked out at 0.077 µM.

Source of the values: ChEMBL document CHEMBL1127729, “Synthesis and pharmacological evaluation of phenylacetamides as sodium-channel blockers” (J Med Chem, 1994).
